In ChEMBL document CHEMBL1649113, “Efficacy of the combination of tachyplesin III and clarithromycin in rat models of Escherichia coli sepsis” (Antimicrob Agents Chemother, 2008):
Values after ≈ are worked out from the molar mass of the structure shown. Active and inactive are the calls of the source. The calls are words filed in the database; no cut-off is given here. Bridge positions count the residues as written; N and C are the ends. Peptide text beside a SMILES is read from it.

What was measured:
Escherichia coli [1] = assay: Antibacterial activity against Escherichia coli ATCC 25922 assessed as inhibition of bacterial growth at 4 mg/L; format: functional, organism-based
Rattus norvegicus [2] = assay: Decrease in TNF-alpha level in plasma of Escherichia coli serotype 0111:B4 infected Wistar rat at 1 mg/kg, iv administered immediately after LPS challenge; format: functional, organism-based; parameters: dose 1 mg/kg
In short: (§1)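 Anaesthetised male Wistar rats (15 per group) given 1.0 mg E. coli 0111:B4 LPS i.p. in 500 μl saline, treated immediately; saline controls. Tail-vein blood sampled into EDTA at 0, 2, 6, 12 and 36 h. Endotoxin by Limulus amebocyte lysate: plasma twofold diluted, heated 5 min at 75°C, read against a 0–0.5 EU/ml standard curve. TNF-α by sandwich ELISA at 450 nm, in duplicate, lower limit 0.05 ng/ml.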

Rattus norvegicus [3] = assay: Decrease in endotoxin level in plasma of Escherichia coli serotype 0111:B4 infected Wistar rat at 1 mg/kg, iv administered immediately after LPS challenge; format: functional, organism-based; parameters: dose 1 mg/kg; in short: as §1
Escherichia coli [4] = assay: Antibacterial activity against Escherichia coli clinical isolates by CLSI method in presence of 2 mg/L tachyplesin 3; format: functional
In short: (§2)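 Permeabilisation assay: 1 × 10^5 CFU added to twofold clarithromycin dilutions (1,000–0.5 μg/ml) in Iso-Sensitest broth, with or without peptide. Clarithromycin MIC compared with and without peptide. The lowest peptide level needed for sensitivity to 30 μg/ml clarithromycin was also determined.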

Rattus norvegicus [5] = assay: Toxicity in Wistar rat assessed as effect on physiological parameters at 1 mg/kg, iv; format: organism-based; parameters: dose 1 mg/kg, route intravenous; details: in vivo
In short: (§3)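 Rats receiving the peptide were watched for local inflammation, anorexia, weight loss, diarrhoea, fever and behavioural change. A separate uninfected group given 1 mg/kg peptide was monitored for temperature, pulse, blood pressure, respiration and oxygenation.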

Escherichia coli [6] = assay: Antibacterial activity against 1x10^9 CFU Escherichia coli ATCC 25922 infected Wistar rat assessed as rat mortality at 60 mg/kg, iv administered immediately after bacterial challenge measured 72 hrs postinfection (Rvb mortality = 100%); format: functional
Escherichia coli [7] = assay: Antibacterial activity against Escherichia coli by CLSI method in presence of 2 mg/L tachyplesin 3; format: functional, organism-based; in short: as §2
Escherichia coli [8] = assay: Antibacterial activity against Escherichia coli ATCC 25922 by CLSI method; format: functional
In short: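 Broth MIC by CLSI (NCCLS M7-A6) dilution method, run in triplicate.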

Escherichia coli [9] = assay: Antibacterial activity against Escherichia coli ATCC 25922 by CLSI method in presence of 2 mg/L tachyplesin 3; format: functional; in short: as §2
Escherichia coli [10] = assay: Antibacterial activity against 1x10^9 CFU Escherichia coli ATCC 25922 infected Wistar rat assessed as rat bacterial count in peritoneal fluid at 50 mg/kg, iv administered immediately after bacterial challenge measured 72 hrs postinfection (Rvb= 8.86 logCFU/ml); format: functional
In short: (§4)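 Male Wistar rats (3–5 months, 300–400 g) under ketamine/xylazine anaesthesia, inoculated i.p. with 1 × 10^9 CFU log-phase E. coli ATCC 25922 in 1 ml saline. Drug given immediately after challenge; saline controls; 15 rats per group. Survivors killed at end of 72 h. Peritoneal lavage with 10 ml saline, plated on blood agar at 35°C for 48 h, aerobic and anaerobic. Detection limit ≤2 log10 CFU/ml. Mean ± SD.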

Escherichia coli [11] = assay: Antibacterial activity against 1x10^9 CFU Escherichia coli ATCC 25922 infected Wistar rat assessed as rat bacterial count in peritoneal fluid at 1 mg/kg, iv administered immediately after bacterial challenge measured 72 hrs postinfection (Rvb= 8.86 logCFU/ml); format: functional; in short: as §4
Escherichia coli [12] = assay: Antibacterial activity against Escherichia coli ATCC 25922 assessed as bacterial count after 24 hrs; format: functional
Rattus norvegicus [13] = assay: Toxicity in Wistar rat assessed as occurrence of adverse events at 1 mg/kg, iv; format: organism-based; parameters: dose 1 mg/kg, route intravenous; details: in vivo; in short: as §3
Escherichia coli [14] = assay: Antibacterial activity against 1x10^9 CFU Escherichia coli ATCC 25922 infected Wistar rat assessed as rat mortality at 1 mg/kg, iv administered immediately after bacterial challenge measured 72 hrs postinfection (Rvb mortality = 100%); format: functional
Escherichia coli [15] = assay: Antibacterial activity against Escherichia coli ATCC 25922 by CLSI method in presence of tachyplesin 3; format: functional
Escherichia coli [16] = assay: Antibacterial activity against Escherichia coli ATCC 25922 by CLSI method in presence of clarithromycin; format: functional

## CC[C@H](C)[C@H](NC(=O)CNC(=O)[C@H](CCCNC(=N)N)NC(=O)[C@H](Cc1ccc(O)cc1)NC(=O)[C@H](CS)NC(=O)[C@@H](NC(=O)[C@H](CCCNC(=N)N)NC(=O)[C@H](Cc1ccccc1)NC(=O)[C@H](CS)NC(=O)[C@H](Cc1c[nH]c2ccccc12)NC(=O)[C@@H](N)CCCCN)C(C)C)C(=O)N[C@@H](CS)C(=O)N[C@@H](Cc1ccc(O)cc1)C(=O)N[C@@H](CCCNC(=N)N)C(=O)N[C@@H](CCCCN)C(=O)N[C@@H](CS)C(=O)N[C@@H](CCCNC(=N)N)C(N)=O (H-KWCFRVCYRGICYRKCR-NH2)
Escherichia coli [1]
  inhibition: Active
Rattus norvegicus [2]
  Activity: Active
Rattus norvegicus [3]
  Activity: Active

## CC[C@H]1OC(=O)[C@H](C)[C@@H](O[C@H]2C[C@@](C)(OC)[C@@H](O)[C@H](C)O2)[C@H](C)[C@@H](O[C@@H]2O[C@H](C)C[C@H](N(C)C)[C@H]2O)[C@](C)(OC)C[C@@H](C)C(=O)[C@H](C)[C@@H](O)[C@]1(C)O [CLARITHROMYCIN]
Escherichia coli [4]
  MIC: 32 µg/mL
Rattus norvegicus [5]
  Activity: Non-toxic
Escherichia coli [6]
  Activity: 66.6%
Escherichia coli [7]
  inhibition: Active
Escherichia coli [8]
  MIC: 128 µg/mL (≈ 171 µM)
Escherichia coli [9]
  MIC: 32 µg/mL
Escherichia coli [10]
  log10CFU/ml: 6.68

## CC[C@H](C)[C@@H]1NC(=O)CNC(=O)[C@H](CCCNC(=N)N)NC(=O)[C@H](Cc2ccc(O)cc2)NC(=O)[C@@H]2CSSC[C@H](NC1=O)C(=O)N[C@@H](Cc1ccc(O)cc1)C(=O)N[C@@H](CCCNC(=N)N)C(=O)N[C@@H](CCCCN)C(=O)N[C@H](C(=O)N[C@@H](CCCNC(=N)N)C(N)=O)CSSC[C@H](NC(=O)[C@H](Cc1c[nH]c3ccccc13)NC(=O)[C@@H](N)CCCCN)C(=O)N[C@@H](Cc1ccccc1)C(=O)N[C@@H](CCCNC(=N)N)C(=O)N[C@@H](C(C)C)C(=O)N2 [TACHYPLESIN III] (H-KWCFRVCYRGICYRKCR-NH2; disulfide 3-16, 7-12)
Escherichia coli [11]
  log10CFU/ml: 4.46
Escherichia coli [12]
  CFU: 5.65 ×10⁶ /ml
Rattus norvegicus [13]
  Activity: Non-toxic
Escherichia coli [14]
  Activity: 33.3%
Escherichia coli [15]
  fractional inhibitory concentration index (FICI): 0.385
Escherichia coli [16]
  fractional inhibitory concentration index (FICI): 0.385
